Measured values: ChEMBL document CHEMBL3085761, “Synthesis, anticonvulsant and anti-inflammatory studies of new 1,4-dihydropyridin-4-yl-phenoxyacetohydrazones” (Eur J Med Chem, 2013)

Assays:
Format in all cases: functional
[1] = tested on: Rattus norvegicus; test: Antiinflammatory activity in Wistar rat assessed as inhibition of carrageenan-induced paw edema at 20 mg/kg administered 30 mins prior to carrageenan-challenge measured after 3 hrs by plethysmographic analysis relative to control
In short: (§1)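 Male or female Wistar rats (100–150 g), five per group, fasted overnight; 20 mg/kg given by stomach tube in 5 mL water. 30 min later 0.05 mL 1% carrageenan s.c. into left hind paw plantar side; paw volume by mercury plethysmography at 0, 30, 60, 120, 180 min; percent inhibition versus control, one-way ANOVA with Dunnett's test.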

[2] = tested on: Rattus norvegicus; test: Antiinflammatory activity in Wistar rat assessed as inhibition of carrageenan-induced paw edema at 20 mg/kg administered 30 mins prior to carrageenan-challenge measured after 2 hrs by plethysmographic analysis relative to control; in short: as §1
[3] = tested on: Rattus norvegicus; test: Antiinflammatory activity in Wistar rat assessed as inhibition of carrageenan-induced paw edema at 20 mg/kg administered 30 mins prior to carrageenan-challenge measured after 1 hr by plethysmographic analysis relative to control; in short: as §1
[4] = tested on: Rattus norvegicus; test: Antiinflammatory activity in Wistar rat assessed as inhibition of carrageenan-induced paw edema at 20 mg/kg administered 30 mins prior to carrageenan-challenge measured after 30 mins by plethysmographic analysis relative to control; in short: as §1
[5] = tested on: Mus musculus; test: Anticonvulsant activity in ip dosed mouse assessed as protection against maximal electroshock-induced epileptic seizures after 4 hrs; conditions: read-out: MED
In short: (§2)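 Mice (20–40 g), groups of six to ten; i.p. doses 30, 100 and 300 mg/kg; tested at 0.5 and 4 h. Stimulus 50 mA, 60 Hz, 0.2 s via corneal electrodes primed with anaesthetic electrolyte; abolition of hindlimb tonic extension scored as protection. Value is the minimal dose protecting at least 50% of animals.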

[6] = tested on: Mus musculus; test: Anticonvulsant activity in ip dosed mouse assessed as protection against maximal electroshock-induced epileptic seizures after 0.5 hrs; conditions: read-out: MED; in short: as §2

| Compound | inhibition in vivo at 20 mg/kg [1] [%] | inhibition in vivo at 20 mg/kg [2] [%] | inhibition in vivo at 20 mg/kg [3] [%] | inhibition in vivo at 20 mg/kg [4] [%] | minimal effective dose [5] [mg/kg] | minimal effective dose [6] [mg/kg] |
| --- | --- | --- | --- | --- | --- | --- |
| O=C(O)Cc1ccccc1Nc1c(Cl)cccc1Cl [DICLOFENAC SODIUM] | 65.3 | 61.1 | 41 | 16.7 |  |  |
| O=C1NC(=O)C(c2ccccc2)(c2ccccc2)N1 [PHENYTOIN] |  |  |  |  | 30 | 30 |
